For data set [1], the target named is Sodium channel protein type 8 subunit alpha (Mus musculus) (UniProt Q9WTU3). The data set is described as follows: Inhibition of mouse Nav1.6 expressed in Xenopus laevis oocytes at closed state at 1 uM by two electrode voltage-clamp assay. Type of data set: cell-based. As to conditions: Oocyte. Summed up:
(§1)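 TEVC on Nav channels expressed in Xenopus laevis oocytes. Each oocyte was injected with 50 nL cRNA at 1 ng/nL and recorded 1–4 days later at 18–22 °C. Bath (mM): NaCl 96, KCl 2, CaCl2 1.8, MgCl2 2, HEPES 5, pH 7.4. Electrodes held 3 M KCl at 0.8–1.5 MΩ. Compound tested at 1 μM. Mean ± SD, n ≥ 5.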
In general terms: In two-electrode clamp one electrode senses voltage and the other passes current.

The target of data set [2] is Sodium channel protein type 2 subunit alpha (Rattus norvegicus) (UniProt P04775). Put plainly: Inhibition of rat Nav1.2 expressed in Xenopus laevis oocytes at closed state at 1 uM by two electrode voltage-clamp assay. Type of data set: cell-based. As to conditions: Oocyte. In outline:
as §1

Data set [3] deals with T1, Sodium channel protein type 9 subunit alpha (Homo sapiens, UniProt Q15858). The data set is described as follows: Inhibition of human Nav1.7 expressed in CHO cells under resting state by automated patch clamp electrophysiology analysis. The class given is cell-based. In general terms: The patch-clamp technique gives a direct electrical read-out from membranes.
Data set [4] deals with T2, Sodium channel protein type 5 subunit alpha (Homo sapiens, UniProt Q14524). Put plainly: Inhibition of human Nav1.5 expressed in CHO cells under tonic pulse 1 by automated patch clamp electrophysiology analysis. The class given is cell-based.
Data set [5] concerns the target T3, Sodium channel protein type 3 subunit alpha (Homo sapiens, UniProt Q9NY46). The data set is described as follows: Inhibition of human Nav1.3 expressed in CHO cells under inactivated state by automated patch clamp electrophysiology analysis. The class given is cell-based.
The target of data set [6] is T1, Sodium channel protein type 9 subunit alpha. Put plainly: Inhibition of human Nav1.7 expressed in CHO cells under inactivated state by automated patch clamp electrophysiology analysis. The class given is cell-based.
Data set [7] addresses Sodium channel protein type 3 subunit alpha (Rattus norvegicus) (UniProt P08104). The data set is described as follows: Inhibition of rat Nav1.3 expressed in Xenopus laevis oocytes at 1 uM under inactivated state by two electrode voltage-clamp assay relative to control. The class given is cell-based. To be noted: Oocyte. Summed up:
as §1

For data set [8], the target named is Sodium channel protein type 1 subunit alpha (Homo sapiens) (UniProt P35498). Put plainly: Inhibition of human Nav1.1 expressed in Xenopus laevis oocytes at closed state at 1 uM by two electrode voltage-clamp assay. As to conditions: Oocyte. Type of data set: cell-based. In outline: as §1
The target in data set [9] is T3, Sodium channel protein type 3 subunit alpha. The data set is described as follows: Inhibition of human Nav1.3 expressed in CHO cells under resting state by automated patch clamp electrophysiology analysis. Type of data set: cell-based.
The target in data set [10] is T2, Sodium channel protein type 5 subunit alpha. Put plainly: Inhibition of human Nav1.5 expressed in CHO cells under resting state by automated patch clamp electrophysiology analysis. Type of data set: cell-based.
For data set [11], the target named is Sodium channel protein type 3 subunit alpha (Rattus norvegicus) (UniProt P08104). The data set is described as follows: Inhibition of rat Nav1.3 expressed in Xenopus laevis oocytes at 1 uM under resting state by two electrode voltage-clamp assay relative to control. The class given is cell-based. To be noted: Oocyte. In outline: as §1
Data set [12] deals with Sodium channel protein type 4 subunit alpha (Rattus norvegicus) (UniProt P15390). Put plainly: Inhibition of rat Nav1.4 expressed in Xenopus laevis oocytes at closed state at 1 uM by two electrode voltage-clamp assay. The class given is cell-based. As to conditions: Oocyte. In outline:
as §1

The target in data set [13] is T2, Sodium channel protein type 5 subunit alpha. Put plainly: Inhibition of human Nav1.5 expressed in CHO cells by automated patch clamp electrophysiology analysis.
Data set [14] concerns the target T1, Sodium channel protein type 9 subunit alpha. Put plainly: Inhibition of human Nav1.7 expressed in Xenopus laevis oocytes at closed state at 1 uM by two electrode voltage-clamp assay. As to conditions: Oocyte. The class given is cell-based. In outline:
as §1

The target in data set [15] is T2, Sodium channel protein type 5 subunit alpha. Put plainly: Inhibition of human Nav1.5 expressed in Xenopus laevis oocytes at closed state at 1 uM by two electrode voltage-clamp assay. Type of data set: cell-based. As to conditions: oocyte. Summed up: as §1
Data set [16] deals with Sodium channel protein type 10 subunit alpha (Homo sapiens) (UniProt Q9Y5Y9). The data set is described as follows: Inhibition of human Nav1.8 expressed in Xenopus laevis oocytes at closed state at 1 uM by two electrode voltage-clamp assay. Type of data set: cell-based. As to conditions: Oocyte. In outline: as §1
Sequence of Sodium channel protein type 10 subunit alpha (Homo sapiens) (Q9Y5Y9 whole entry, looked up): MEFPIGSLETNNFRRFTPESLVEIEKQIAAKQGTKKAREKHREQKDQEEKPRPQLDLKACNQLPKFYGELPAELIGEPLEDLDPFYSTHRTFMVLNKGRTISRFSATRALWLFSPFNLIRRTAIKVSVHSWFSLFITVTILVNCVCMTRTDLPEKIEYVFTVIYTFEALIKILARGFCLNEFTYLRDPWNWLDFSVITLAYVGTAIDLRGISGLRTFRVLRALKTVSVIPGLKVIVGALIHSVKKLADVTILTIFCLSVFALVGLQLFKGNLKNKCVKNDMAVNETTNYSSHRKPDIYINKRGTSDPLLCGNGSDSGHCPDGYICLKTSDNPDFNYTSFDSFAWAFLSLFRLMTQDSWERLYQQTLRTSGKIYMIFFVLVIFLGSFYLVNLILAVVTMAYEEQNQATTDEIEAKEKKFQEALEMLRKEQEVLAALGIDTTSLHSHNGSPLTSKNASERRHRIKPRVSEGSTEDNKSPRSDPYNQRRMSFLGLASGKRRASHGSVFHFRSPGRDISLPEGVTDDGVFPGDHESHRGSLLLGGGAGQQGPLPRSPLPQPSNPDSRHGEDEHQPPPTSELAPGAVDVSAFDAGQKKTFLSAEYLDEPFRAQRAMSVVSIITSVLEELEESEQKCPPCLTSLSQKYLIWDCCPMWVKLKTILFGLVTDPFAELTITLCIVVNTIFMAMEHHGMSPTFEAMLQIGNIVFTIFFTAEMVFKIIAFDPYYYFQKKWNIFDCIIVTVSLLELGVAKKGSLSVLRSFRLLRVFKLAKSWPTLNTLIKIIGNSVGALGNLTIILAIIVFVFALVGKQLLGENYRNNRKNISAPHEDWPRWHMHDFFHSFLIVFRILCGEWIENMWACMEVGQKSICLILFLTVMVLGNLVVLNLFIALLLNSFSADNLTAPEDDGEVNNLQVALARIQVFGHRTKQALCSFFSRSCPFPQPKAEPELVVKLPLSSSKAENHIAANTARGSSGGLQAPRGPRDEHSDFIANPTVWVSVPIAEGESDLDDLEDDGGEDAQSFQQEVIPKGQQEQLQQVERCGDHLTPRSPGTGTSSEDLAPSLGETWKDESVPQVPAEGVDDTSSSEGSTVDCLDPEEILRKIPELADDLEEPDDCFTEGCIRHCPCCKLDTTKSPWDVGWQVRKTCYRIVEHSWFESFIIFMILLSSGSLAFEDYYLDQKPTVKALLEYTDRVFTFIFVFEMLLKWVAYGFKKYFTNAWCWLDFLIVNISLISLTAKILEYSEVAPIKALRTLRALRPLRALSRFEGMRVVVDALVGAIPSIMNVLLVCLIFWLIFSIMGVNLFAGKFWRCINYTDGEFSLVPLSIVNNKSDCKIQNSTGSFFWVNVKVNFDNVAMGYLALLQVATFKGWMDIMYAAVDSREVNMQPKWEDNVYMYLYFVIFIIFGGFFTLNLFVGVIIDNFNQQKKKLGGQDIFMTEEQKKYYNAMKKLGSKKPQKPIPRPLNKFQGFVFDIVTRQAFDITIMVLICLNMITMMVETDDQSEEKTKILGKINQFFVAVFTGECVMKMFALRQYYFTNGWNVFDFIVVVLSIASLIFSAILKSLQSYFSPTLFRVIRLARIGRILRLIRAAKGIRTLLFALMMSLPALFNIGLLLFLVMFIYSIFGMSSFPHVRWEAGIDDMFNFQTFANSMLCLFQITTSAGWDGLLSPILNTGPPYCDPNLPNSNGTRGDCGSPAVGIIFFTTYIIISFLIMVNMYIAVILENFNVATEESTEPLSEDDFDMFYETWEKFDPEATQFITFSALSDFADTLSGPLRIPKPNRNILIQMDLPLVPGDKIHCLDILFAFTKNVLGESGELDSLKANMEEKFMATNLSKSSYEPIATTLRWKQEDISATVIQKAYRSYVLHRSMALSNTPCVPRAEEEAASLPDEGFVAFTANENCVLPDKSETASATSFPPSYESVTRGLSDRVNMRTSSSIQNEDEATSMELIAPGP
Data set [17] concerns the target T2, Sodium channel protein type 5 subunit alpha. Put plainly: Inhibition of human Nav1.5 expressed in CHO cells under inactivated state by automated patch clamp electrophysiology analysis. The class given is cell-based.
Another data set deals with HepG2. The data set is described as follows: Cytotoxicity against human HepG2 cells.

The source made the active and inactive calls. No cut-off for these calls is given here. Where only a bound is given, the exact number is not on record here.

Sequence of Sodium channel protein type 4 subunit alpha (Rattus norvegicus) (P15390 whole entry): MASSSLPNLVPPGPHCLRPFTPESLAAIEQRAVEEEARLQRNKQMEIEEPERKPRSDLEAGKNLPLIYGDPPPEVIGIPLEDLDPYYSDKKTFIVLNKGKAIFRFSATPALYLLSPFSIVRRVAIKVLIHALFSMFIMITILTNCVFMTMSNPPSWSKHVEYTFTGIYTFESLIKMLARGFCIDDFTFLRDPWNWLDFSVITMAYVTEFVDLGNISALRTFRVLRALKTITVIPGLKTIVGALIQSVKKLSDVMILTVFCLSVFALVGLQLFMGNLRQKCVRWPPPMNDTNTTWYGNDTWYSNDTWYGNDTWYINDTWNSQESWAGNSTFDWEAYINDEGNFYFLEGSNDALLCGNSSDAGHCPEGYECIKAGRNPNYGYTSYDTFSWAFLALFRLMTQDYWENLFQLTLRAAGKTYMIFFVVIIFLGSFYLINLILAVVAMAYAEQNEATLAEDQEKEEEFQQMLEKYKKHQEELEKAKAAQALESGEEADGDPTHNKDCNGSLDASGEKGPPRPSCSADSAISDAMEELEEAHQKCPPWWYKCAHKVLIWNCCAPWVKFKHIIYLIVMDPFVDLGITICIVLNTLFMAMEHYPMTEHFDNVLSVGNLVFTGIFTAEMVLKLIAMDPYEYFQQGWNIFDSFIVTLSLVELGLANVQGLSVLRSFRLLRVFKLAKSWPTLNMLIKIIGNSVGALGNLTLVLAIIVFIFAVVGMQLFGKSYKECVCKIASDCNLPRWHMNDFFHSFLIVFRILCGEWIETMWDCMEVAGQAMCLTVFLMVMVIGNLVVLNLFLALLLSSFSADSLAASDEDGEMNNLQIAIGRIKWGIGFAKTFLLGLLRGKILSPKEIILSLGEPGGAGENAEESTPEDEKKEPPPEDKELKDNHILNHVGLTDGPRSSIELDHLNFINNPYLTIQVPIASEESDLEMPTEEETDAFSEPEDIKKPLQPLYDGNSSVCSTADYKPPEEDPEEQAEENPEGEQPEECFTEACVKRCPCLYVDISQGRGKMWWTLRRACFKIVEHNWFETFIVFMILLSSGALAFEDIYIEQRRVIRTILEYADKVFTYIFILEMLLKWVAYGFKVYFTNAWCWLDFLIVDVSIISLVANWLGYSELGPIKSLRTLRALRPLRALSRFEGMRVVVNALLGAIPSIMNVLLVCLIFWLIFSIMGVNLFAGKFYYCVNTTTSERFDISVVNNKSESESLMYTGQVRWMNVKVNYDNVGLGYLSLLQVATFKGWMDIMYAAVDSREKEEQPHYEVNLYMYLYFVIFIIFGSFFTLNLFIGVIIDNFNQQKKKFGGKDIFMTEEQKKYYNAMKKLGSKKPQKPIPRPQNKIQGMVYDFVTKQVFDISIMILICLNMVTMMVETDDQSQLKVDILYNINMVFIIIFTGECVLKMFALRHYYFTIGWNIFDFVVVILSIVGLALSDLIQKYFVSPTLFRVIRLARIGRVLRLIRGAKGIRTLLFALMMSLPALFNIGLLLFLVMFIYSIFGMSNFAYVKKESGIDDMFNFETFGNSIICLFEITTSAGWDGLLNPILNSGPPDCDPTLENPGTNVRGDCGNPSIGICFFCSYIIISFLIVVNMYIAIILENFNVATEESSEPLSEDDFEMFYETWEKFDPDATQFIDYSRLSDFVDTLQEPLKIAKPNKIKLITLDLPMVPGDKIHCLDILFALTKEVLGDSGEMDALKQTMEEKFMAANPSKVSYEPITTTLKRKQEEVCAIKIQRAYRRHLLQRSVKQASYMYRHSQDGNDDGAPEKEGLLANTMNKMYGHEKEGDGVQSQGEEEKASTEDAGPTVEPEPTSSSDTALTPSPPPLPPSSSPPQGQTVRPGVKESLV

As for `O=C(Nc1ccc(S(=O)(=O)Nc2nccs2)cc1)C1CC1c1ccc(F)c(F)c1` (racemic), the inhibition result in data set [1], in data set [2], in data set [8], in [12], in data set [14] and in [16] was “inactive” in each case. Further, the IC50 in data set [3] was over 30 µM; in [4], over 30 µM; in data set [5], 0.02 µM; in data set [6] it was 7.1 µM; in data set [9], 6.9 µM; in [10], over 30 µM. Besides, the IC50 in data set [13] is over 30 µM; in [17] it was 3 µM. Further, the inhibition was 63% in data set [7] and under 9% in [11]. The “inhibition (INH)” value in data set [15] is recorded as “Not Active”.

On to `O=C(Nc1ccc(S(=O)(=O)Nc2nccs2)cc1)C1Cc2cc(Cl)ccc2O1` (centres undefined), for which the inhibition entry in data set [1], in data set [2], in data set [8], in data set [12], in data set [14] and in data set [16] was “inactive” in each case. For the same compound, the IC50 in [4] is over 30 µM; in data set [5], 0.24 µM; in data set [9], over 30 µM; in data set [13], over 30 µM. Besides, the inhibition in [7] was determined as 21%. Besides, in data set [15], the “inhibition (INH)” value was “Not Active”.

Regarding `O=C(Nc1ccc(S(=O)(=O)Nc2nccs2)cc1)c1cc(Br)c(Br)n1-c1ccccc1`, the IC50 in data set [3] was over 30 µM; in [4], over 30 µM; in data set [6], 9.3 µM; in data set [10] it was over 30 µM; in [13], over 30 µM; in data set [17] it was 3.4 µM. Further, the “inhibition (INH)” value in data set [15] is listed as “Not Active”.

As to `CC(Oc1ccc(Cl)cc1)C(=O)Nc1ccc(S(=O)(=O)Nc2nccs2)cc1` (centres undefined), the inhibition entry in data set [1], in [2], in data set [8], in [12], in [14] and in data set [16] was “inactive” each time. The half-maximal inhibitory concentration (IC50) in [4] is over 30 µM; in [5], 0.32 µM; in data set [9], over 30 µM; in [13], over 30 µM. In data set [7], this compound yielded an inhibition of 21%. In [15], the “inhibition (INH)” value is “Not Active”.

In the data set on HepG2, `COc1cc([C@@H]2c3cc4c(cc3[C@@H](O[C@@H]3O[C@@H]5CO[C@@H](C)O[C@H]5[C@H](O)[C@H]3O)[C@H]3COC(=O)[C@H]23)OCO4)cc(OC)c1O` [ETOPOSIDE] gave an IC50 of 30.2 µM.

One may read the inhibition as the share of the control response that was lost under treatment. Broadly, the IC50 is the concentration at which inhibition is half-maximal. Read a high IC50 as weaker potency.
